High-throughput results as filed in PubChem BioAssay.
PDI turbidity: inhibitors of human PDI, primary screen, biochemical, turbidity, single point, plate reader. Protein disulfide-isomerase (Homo sapiens), P07237. PDI insulin aggregation turbidity, A650, 90 min. AID 588391, 2011. 350,000 compounds, 0.052% hits. inhibition, % at 10 µM;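 active means mean inhibition across replicates of 30% or more, whatever share of single replicates reach that level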
ERp5 inh: inhibitors of ERp5-driven insulin aggregation, primary screen, biochemical, turbidity, absorbance 650 nm, single point; 350,000 compounds, 0.05% hits; inhibition, % at 9.99 µM; 90 min;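 active means mean replicate inhibition above about 25%, with every replicate also reaching it, limit read from the data, passing the limit was not always enough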
Target sequence (Q15084 whole entry, looked up): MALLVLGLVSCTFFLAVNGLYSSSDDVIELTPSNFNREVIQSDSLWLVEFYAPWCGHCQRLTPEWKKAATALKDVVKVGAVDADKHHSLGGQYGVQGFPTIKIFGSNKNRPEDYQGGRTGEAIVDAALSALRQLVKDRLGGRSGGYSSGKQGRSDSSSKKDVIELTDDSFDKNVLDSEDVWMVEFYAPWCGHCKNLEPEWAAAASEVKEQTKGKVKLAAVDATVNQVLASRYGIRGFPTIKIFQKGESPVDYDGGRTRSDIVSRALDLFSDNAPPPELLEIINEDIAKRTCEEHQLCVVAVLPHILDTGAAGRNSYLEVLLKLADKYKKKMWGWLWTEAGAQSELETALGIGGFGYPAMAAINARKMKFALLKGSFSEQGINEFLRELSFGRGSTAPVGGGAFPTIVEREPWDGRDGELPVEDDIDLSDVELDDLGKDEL
RAD54 branch: inhibitors of human RAD54 branch migration, primary screen, biochemical, fluorescence, single point; RAD54 Holliday junction branch migration, FAM/BHQ fluorescence; 360,000 compounds, 0.14% hits; inhibition, % at 10.4 µM; DNA repair and recombination protein RAD54-like (Homo sapiens), Q92698; AID 602329, 2012;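 active means mean normalized replicate activity at least 40 and at least half of replicates scoring 40 or more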;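 further: inhibitors cause a drop in the FAM fluorescence signal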
CAL PDZ FP-1: CAL PDZ peptide-binding inhibitors, primary screen, biochemical, fluorescence polarization, Cer-tagged CAL PDZ, HTS | purified CAL PDZ, TMR-peptide fluorescence polarization, 1 h | inhibition, % at 20 µM | 330,000 compounds, 0.02% hits | AID 504414, 2011;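 active means highest replicate inhibition of at least 40%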
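System: purified tagged CAL PDZ domain construct (CerCALP). Schedule: 1 h incubation at room temperature before polarization reading. Medium: 25 mM sodium phosphate pH 7.4, 150 mM NaCl, TCEP, IgG, Thesit. Read-out: percent inhibition from loss of millipolarization. Measured by: FP readout, S and P plane fluorescence. Probe or stimulus: fluorescent TMR peptide probe.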
RAD52 inh: RAD52 DNA annealing inhibitors, primary screen, biochemical, FRET, single point, set 2; recombinant RAD52 DNA annealing, FRET fluorescence; inhibition, % at 18.7 µM; 360,000 compounds, 0.46% hits; AID 651710, 2012;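 active means every replicate showing at least 50% inhibition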
CAL PDZ FP-2: untagged CAL PDZ binding inhibitors, primary screen, biochemical, fluorescence polarization, HTS | 300,000 compounds, 0.92% hits | inhibition, % at 24.9 µM | purified CAL PDZ, TMR-peptide fluorescence polarization, 1 h | Golgi-associated PDZ and coiled-coil motif-containing protein (Homo sapiens), Q9HD26;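 active means mean inhibition of at least 30% with at least half of replicates also reaching 30%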
A number is an active result; – = inactive; · = no result given; ! = not active in a repeat. Rows were chosen to be rich in hits. Some 1% of all compounds tested hit in one or more screens of this group.

SMILES | PDI turbidity | ERp5 inh | RAD54 branch | CAL PDZ FP-1 | RAD52 inh | CAL PDZ FP-2
CCCCc1nc2sc3c(SCC(=O)NCc4ccco4)ncnc3c2c2c1CCC2 | – | · | – | – | · | –
CCNC(=O)[C@H]1[C@H](CO)[C@H]2Cn3c(ccc(/C=C/c4ccccc4)c3=O)[C@@H]1N2C(C)=O | · | – | – | · | – | ·
COCCNCC(O)CON=C1c2ccccc2-c2ccccc21 (centres undefined) | – | – | · | – | – | –
CCOc1ccc(NC(=O)CNC(=O)c2ccco2)cc1 | – | – | – | – | – | –
O=C(/C=C/c1cccc2ccccc12)N1CCOCC1 | – | – | · | – | – | 49
CCOc1ccc(NC(=O)CCNC(=O)c2ccco2)cc1 | – | – | – | – | – | 56.5
CCCC#Cc1ccc([C@H]2[C@@H](CO)N(C(C)=O)[C@@H]2CNC(=O)C2CCCC2)cc1 | · | – | · | · | – | ·
COc1ccc(NC(=O)Nc2cccc3c2O[C@@H](CN(C)C(=O)Nc2ccc(C(F)(F)F)cc2)[C@@H](C)CN([C@@H](C)CO)C3=O)cc1 | · | · | – | · | · | ·
CC(=O)c1ccc(N2CCN(S(=O)(=O)c3ccc4c(c3)CC(C)N4C(=O)C3CC3)CC2)cc1 (centres undefined) | – | – | – | – | – | 72
CCOC(=O)N1CCN(C(=O)c2ccc3c(=O)n(-c4ccc(OC)cc4)c(=S)[nH]c3c2)CC1 | – | · | – | – | · | ·
C[C@@H](NC(=O)[C@H]1[C@H](CO)[C@H]2Cn3c(ccc(C4=CCCC4)c3=O)[C@@H]1N2C(=O)C1CC1)c1ccccc1 | · | – | · | · | – | ·
COc1ccc(OC)c(S(=O)(=O)NCCCN2CCOCC2)c1 | – | – | – | – | – | –
CCOC(=O)C1CCN(C(=O)CCS(=O)(=O)c2ccc3c(c2)n(C)c(=O)c(=O)n3C)CC1 | · | – | – | – | – | 52
CN(C)CCCNC(=O)C[C@@H]1CC[C@H]2[C@@H](COC[C@H](O)CN2CC2CCCCC2)O1 | · | – | · | · | 65 | ·
O=C(C[C@H]1CC[C@@H]2[C@H](COC[C@@H](O)CN2S(=O)(=O)c2ccccc2)O1)Nc1ccc(-c2ccccc2)cc1 | · | – | – | · | – | ·
O=C(CSc1nnc(CNC(=O)c2ccccc2F)o1)NCc1ccco1 | – | – | – | – | – | 61.7
COc1ccc(N(C(=O)c2snc(C(N)=O)c2N)C(C(=O)NCc2ccccc2)c2ccc(O)cc2)cc1 (centres undefined) | – | – | – | – | – | 51.4
O=C(N/N=C/c1ccccc1)c1[nH]ncc1Br | – | – | · | · | – | –
Cc1cccc(S(=O)(=O)N2C[C@@H]3N[C@H](C2)C3c2ccc(-c3ccccc3F)cc2)c1 (some centres undefined) | · | – | · | · | 80! | ·
COc1ccc2c(-c3ccc(OCCN4CCCCC4)cc3)c(-c3ccccc3OC)sc2c1 | – | · | – | – | · | 32
COc1ccc(CN(C)C[C@@H]2Oc3c(NC(=O)Nc4ccccc4)cccc3C(=O)N([C@@H](C)CO)C[C@@H]2C)cc1 | · | – | – | · | – | ·
COc1ccc2c(c1)N(C)/C(=C/c1cccc[n+]1C)S2 | – | – | 51.1 | – | – | –
COc1ccc(NC(=O)Nc2ccc3c(c2)CC(=O)N([C@@H](C)CO)C[C@H](C)[C@H](CN(C)S(=O)(=O)c2cccs2)O3)cc1 | · | · | – | · | · | ·
COc1ccccc1NC(=O)c1cccc(N2C(=O)C3C4C=CC(C4)C3C2=O)c1 (centres undefined) | – | – | – | – | – | 50
C[C@H](CO)N1C[C@H](C)[C@H](CN(C)Cc2ccc3c(c2)OCO3)Oc2ccc(NC(=O)Nc3cccc4ccccc34)cc2CC1=O | · | – | – | · | – | ·
O=S(=O)(c1ccccc1)N1C[C@@H]2N[C@H](C1)C2c1ccc(-c2ccc(F)cc2)cc1 (some centres undefined) | · | – | · | · | 66! | ·
CCCN(C)C[C@@H]1Oc2cc(-c3ccc(C)cc3)ccc2S(=O)(=O)N([C@@H](C)CO)C[C@@H]1C | · | – | – | · | – | ·
COc1ccc(CN(C)C[C@@H]2Oc3ccc(N(C)C)cc3CC(=O)N([C@@H](C)CO)C[C@H]2C)cc1 | · | – | – | · | – | ·
